Results as given in ChEMBL document CHEMBL4477175, “Sclerotiamide: The First Non-Peptide-Based Natural Product Activator of Bacterial Caseinolytic Protease P” (J Nat Prod, 2016).
Active and inactive are the calls of the source. The calls are words filed in the database; no cut-off is given here. Bridge positions count the residues as written; N and C are the ends. Square brackets hold non-standard residues; d marks the D form. Peptide text beside a SMILES is read from it. * marks the point of attachment. X1 = O=C(/C=C/C=C/C=C/C=C/C=C/C(=O)*)NC1=C(O)CCC1=O; Pro(4R-Me) = C[C@H]1CN[C@H](C(=O)O)C1; NMeA = CN[C@@H](C)C(=O)O

Assays:
[1] = target: ATP-dependent Clp protease proteolytic subunit (Bacillus subtilis (strain 168)) (UniProt P80244); test: Activation of Bacillus subtilis ClpP expressed in Escherichia coli BL21 (DE3) using beta casein as substrate at 25 uM preincubated for 15 mins followed by substrate addition measured every 30 mins by SDS-PAGE
Sequence of ATP-dependent Clp protease proteolytic subunit (Bacillus subtilis (strain 168)) (P80244 whole entry, looked up): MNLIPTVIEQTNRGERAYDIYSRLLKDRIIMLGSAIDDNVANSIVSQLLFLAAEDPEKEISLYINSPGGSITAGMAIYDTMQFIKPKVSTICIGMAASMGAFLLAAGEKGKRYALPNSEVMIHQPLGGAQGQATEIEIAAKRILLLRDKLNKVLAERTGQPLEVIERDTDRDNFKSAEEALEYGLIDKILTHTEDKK
Summary of the method: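 Recombinant His-tagged BsClpP (Ni-NTA then gel filtration), 420 nM tetradecamer in 25 mM Tris-HCl pH 7.5, 100 mM KCl, preincubated with compound for 15 min at 37 °C. Bovine β-casein added to 7.5 µM final. Reactions quenched in Laemmli buffer at 80 °C after 5 min, 30 min, 1 h and/or 2 h. Loss of the β-casein band was followed on a 10% Bis-Tris SDS gel.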

[2] = target: T1, ATP-dependent Clp protease proteolytic subunit (Escherichia coli (strain K12), UniProt P0A6G7); test: Activation of Escherichia coli BLR (DE3) ClpP using Abz-DFAPKMALVPYNO2 as substrate assessed as degradation of substrate peptide preincubated for 15 mins followed by substrate addition measured every 30 mins for 2 hrs by fluorescence assay
T1 sequence (P0A6G7 whole entry): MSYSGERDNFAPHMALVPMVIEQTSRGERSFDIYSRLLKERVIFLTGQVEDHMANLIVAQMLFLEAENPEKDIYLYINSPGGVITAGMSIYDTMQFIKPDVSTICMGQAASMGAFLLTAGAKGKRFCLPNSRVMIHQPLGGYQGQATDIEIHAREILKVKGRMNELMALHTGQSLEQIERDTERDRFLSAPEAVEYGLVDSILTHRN
Summary of the method: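 His-tagged EcClpP, 25 nM tetradecamer, in 25 mM HEPES pH 7.5, 100 mM KCl, 5 mM MgCl2, 10% glycerol, 1 mM DTT. Preincubated with a concentration range of compound for 15 min at 30 °C, then 15 µM final decapeptide added. Read at 30 °C, ex 320/em 420 nm. DMSO-subtracted ΔRFU was fitted for apparent activation constant (Kapp).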

[3] = target: T1, ATP-dependent Clp protease proteolytic subunit; test: Activation of Escherichia coli BLR (DE3) ClpP using FITC-beta casein as substrate assessed as degradation of substrate peptide preincubated for 15 mins followed by substrate addition measured every 30 mins for 6 hrs by fluorescence assay
Bacillus [4] = test: Activation of Bacillus subtilis ClpP expressed in Escherichia coli BL21 (DE3) using FITC-beta casein as substrate assessed as degradation of substrate peptide at 25 uM preincubated for 15 mins followed by substrate addition measured every 30 mins for 6 hrs by fluorescence assay
[5] = target: ATP-dependent Clp protease proteolytic subunit (Escherichia coli (strain K12)) (UniProt P0A6G7); test: Activation of Escherichia coli BLR (DE3) ClpP using bovine milk FITC-beta casein as substrate assessed as change in relative fluorescent units at 50 uM preincubated for 15 mins followed by substrate addition measured every 30 mins for 6 hrs by fluorescence assay
Sequence of ATP-dependent Clp protease proteolytic subunit (Escherichia coli (strain K12)) (P0A6G7 whole entry): as above
Summary of the method: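 Single-concentration screen: 300 nM tetradecameric recombinant E. coli ClpP in 25 mM Tris-HCl pH 7.5, 100 mM KCl, preincubated with compound (50 µM) 15 min at 37 °C. FITC-β-casein added (final 1.92 µM). Kept at 37 °C; fluorescence (ex 485/em 538 nm) read every 30 min for 6 h. ΔRFU = well minus 1% DMSO well; hits had end-point above 22 500 RFU.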

[6] = target: ATP-dependent Clp protease proteolytic subunit (Escherichia coli (strain K12)) (UniProt P0A6G7); test: Ratio of EC50 for Escherichia coli BLR (DE3) ClpP using FITC-beta casein as substrate to ratio of EC50 for Escherichia coli ClpP using Abz-DFAPKMALVPYNO2 as substrate
Escherichia coli = test: Antibacterial activity against Escherichia coli M5418 harboring deltaacrB/deltaacrD/deltaacrEF::spc deltaemrBdeltaemrYdeltaentS::cam deltamacB deltamdtC deltamdtF mutant assessed as bacterial growth inhibition at 100 uM after 18 hrs by 2-fold dilution method; assay type: functional, organism-based
Summary of the method: (§1)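 Broth dilution MIC: cells subcultured 1:100 in LB and grown to OD600 ~1.0. Inoculated at 10^5 cells/mL in LB with 2-fold increasing compound concentrations, up to 100 µM. Incubated 18 h at 37 °C; growth scored visually.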

Bacillus [7] = test: Activation of Bacillus subtilis ClpP expressed in Escherichia coli BL21 (DE3) using FITC-beta casein as substrate assessed as degradation of substrate peptide at 50 uM preincubated for 15 mins followed by substrate addition measured every 30 mins for 2 hrs by fluorescence assay
Beta-casein (Bos taurus) = target: T2, Beta-casein (Bos taurus) (UniProt P02666); test: Intrinsic proteolytic activity against fluorescein isothiocyanate-conjugated bovine milk beta casein at 50 uM preincubated for 15 mins followed by substrate addition measured every 30 mins for 6 hrs by fluorescence assay
T2 sequence (whole entry): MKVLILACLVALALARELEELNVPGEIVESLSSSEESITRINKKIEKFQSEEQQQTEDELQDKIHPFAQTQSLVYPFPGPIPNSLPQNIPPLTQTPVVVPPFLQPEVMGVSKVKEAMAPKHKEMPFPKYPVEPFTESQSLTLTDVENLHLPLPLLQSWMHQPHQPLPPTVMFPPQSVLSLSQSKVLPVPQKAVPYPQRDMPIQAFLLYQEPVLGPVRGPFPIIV
Summary of the method: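 Enzyme-free control: compound (50 µM) incubated with FITC-β-casein (1.92 µM) in 25 mM Tris-HCl pH 7.5, 100 mM KCl. Substrate cleavage read as fluorescence at 538 nm emission after 485 nm excitation.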

[8] = target: ATP-dependent Clp protease proteolytic subunit (Bacillus subtilis (strain 168)) (UniProt P80244); test: Activation of Bacillus subtilis ClpP expressed in Escherichia coli BL21 (DE3) using beta casein as substrate at 50 uM preincubated for 15 mins followed by substrate addition measured every 30 mins by SDS-PAGE
Summary of the method: (§2)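 His-tagged ClpP (E. coli or B. subtilis) expressed with IPTG overnight at 25 °C and purified by Ni-NTA and gel filtration. 420 nM tetradecamer in 25 mM Tris-HCl pH 7.5, 100 mM KCl, preincubated with compound 15 min at 37 °C. Bovine β-casein added (final 7.5 µM). Quenched in Laemmli buffer at 5 min, 30 min, 1 h and/or 2 h. β-Casein band loss read on 10% Bis-Tris SDS-PAGE.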

[9] = target: ATP-dependent Clp protease proteolytic subunit (Escherichia coli (strain K12)) (UniProt P0A6G7); test: Activation of Escherichia coli BLR (DE3) ClpP using beta casein as substrate at 50 uM preincubated for 15 mins followed by substrate addition measured every 30 mins by SDS-PAGE; conditions: TDE = time-dependent effect; summary of the method: as §2
Pseudomonas aeruginosa = test: Antibacterial activity against Pseudomonas aeruginosa PAO1116 harboring deltamexAB-oprM/deltamexCD-oprj/deltamexEF-oprN/deltaJK/deltamexXY/deltatriABC mutant assessed as bacterial growth inhibition at 100 uM after 18 hrs by 2-fold dilution method; assay type: functional, organism-based; summary of the method: as §1

EC50 [2] [µM] | EC50 [3] [µM] | Compound | Activity [5] | other results
25.4 | 22.2 | CCOC(=O)[C@@H]1C(=O)C[C@@](O)(c2ccc(Br)cc2)C[C@H]1C=C(Cl)Cl |  | Activity [1]: inactive; Activity (Bacillus [4]): inactive
 |  | C=CC(C)(C)[C@@]12Nc3c(ccc4c3C=CC(C)(C)O4)[C@]1(O)C[C@H]1C(=O)N3CCC[C@]3(O)C(=O)N12 | inactive | 
 |  | CC1(C)C=Cc2c(ccc3c2NC(=O)[C@@]32C[C@@]34NC(=O)[C@]5(CCCN5C3=O)C[C@H]4C2(C)C)O1 | inactive | 
 |  | CC1(C)C=Cc2c(ccc3c2[N+]([O-])=C2C3=C[C@@]34NC(=O)[C@]5(CCCN5C3=O)CC4C2(C)C)O1 (some centres not stated) | inactive | 
 |  | CC1(C)C=Cc2c(ccc3c4c([nH]c23)C(C)(C)C2C[C@]35CCCN3C(=O)[C@@]2(C4)NC5=O)O1 (some centres not stated) | inactive | 
 |  | CC1(C)C=Cc2c(ccc3c4c(n(O)c23)C(C)(C)C2C[C@]35CCCN3C(=O)[C@]2(NC5=O)C4=O)O1 (some centres not stated) | inactive | 
0.1 | 1.2 | C[C@@H]1C[C@H]2C(=O)OC[C@H](NC(=O)[C@H](Cc3ccccc3)NC(=O)/C=C/C=C/C=C/C=C/C=C/C(=O)NC3=C(O)CCC3=O)C(=O)N3CCC[C@H]3C(=O)N(C)[C@@H](C)C(=O)N[C@@H](C)C(=O)N2C1 (X1-FSP[NMeA]A[Pro(4R-Me)]; ester 2-C) |  | Ratio EC50 [6]: 10

Compound | EC50 [2] [µM] | EC50 [3] [µM] | Activity [5] | other results
CC1(C)C=Cc2c(ccc3c2NC(=O)[C@@]32[C@H](O)[C@@]34NC(=O)[C@]5(CCCN5C3=O)C[C@H]4C2(C)C)O1 [SCLEROTIAMIDE] | 39.6 | 87.5 | 29900 RFU | Activity (Escherichia coli): inactive; Activity (Bacillus [7]): inactive; Activity (Beta-casein (Bos taurus)): inactive; Activity [8]: inactive; Ratio EC50 [6]: 2.2; Activity [9]: Tde; Activity (Pseudomonas aeruginosa): inactive
